Data on four molecules can be found in PMC4958041 (Journal of enzyme inhibition and medicinal chemistry, 2016).

Read-outs that look alike come from different tables or passages of the source.

The target of assay [1] is T1, human TMEM16A (Homo sapiens, UniProt Q5XXA6, DEL476-501).
T1 sequence (Q5XXA6 with tags, fused parts or gaps isoform Q5XXA6-5 DEL539-564): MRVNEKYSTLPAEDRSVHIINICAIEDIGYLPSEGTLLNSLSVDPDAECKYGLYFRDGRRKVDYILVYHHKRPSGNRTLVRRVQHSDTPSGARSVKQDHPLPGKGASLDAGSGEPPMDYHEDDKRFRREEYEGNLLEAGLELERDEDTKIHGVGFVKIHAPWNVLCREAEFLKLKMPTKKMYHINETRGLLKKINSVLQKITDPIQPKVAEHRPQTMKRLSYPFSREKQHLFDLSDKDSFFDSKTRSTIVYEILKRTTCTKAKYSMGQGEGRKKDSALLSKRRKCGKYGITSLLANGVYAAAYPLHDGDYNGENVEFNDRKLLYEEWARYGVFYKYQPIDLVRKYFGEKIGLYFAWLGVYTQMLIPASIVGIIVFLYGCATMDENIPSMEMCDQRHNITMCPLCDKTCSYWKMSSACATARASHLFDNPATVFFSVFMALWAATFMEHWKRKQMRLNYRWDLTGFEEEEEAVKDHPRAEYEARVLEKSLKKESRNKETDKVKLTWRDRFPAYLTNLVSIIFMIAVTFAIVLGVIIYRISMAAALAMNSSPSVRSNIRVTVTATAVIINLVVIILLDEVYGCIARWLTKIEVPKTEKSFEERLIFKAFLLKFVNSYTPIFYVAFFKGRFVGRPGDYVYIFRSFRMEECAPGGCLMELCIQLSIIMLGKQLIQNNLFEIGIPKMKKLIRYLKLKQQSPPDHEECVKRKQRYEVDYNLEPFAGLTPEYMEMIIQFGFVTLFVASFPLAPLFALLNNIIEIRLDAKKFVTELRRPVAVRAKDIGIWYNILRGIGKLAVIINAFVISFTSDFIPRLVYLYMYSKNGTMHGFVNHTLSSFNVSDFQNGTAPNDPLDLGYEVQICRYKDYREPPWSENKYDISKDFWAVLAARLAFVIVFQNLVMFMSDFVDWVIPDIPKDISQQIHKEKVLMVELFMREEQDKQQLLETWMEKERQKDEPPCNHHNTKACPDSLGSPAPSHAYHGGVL
Briefly: Short-circuit current assay in FRT-TMEM16A cells. In kind it is cell-based. Put shortly:
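FRT cells stably expressing human TMEM16A, grown on Snapwell inserts and mounted in Ussing chambers. Basolateral membrane permeabilized with amphotericin B (250 µg/ml, 30 min). Chloride gradient: HCO3-buffered basolateral solution; apical 120 mM NaCl replaced by Na gluconate. 37 °C, 95% O2/5% CO2, 10-min stabilization. Test compound added apically 5 min before activation by 100 µM ATP. IC50 from short-circuit current concentration-dependence.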

In assay [2] the target is T1, human TMEM16A. Briefly: TMEM16A functional assay. In kind it is cell-based. The following applies: for TMEM16A inhibition activity on initial testing: tested at 10 µM, fluorescence plate reader assay. The method in brief:
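FRT cells stably co-expressing human TMEM16A (abc isoform) and YFP-H148Q/I152L/F46L, assayed 24 h after plating. Wells washed twice with PBS; test compound added in DMSO for 10 min. Fluorescence read every 400 ms: 2 s baseline, 140 mM iodide added at 2 s, then 70 mM iodide containing 300 µM ATP at 6.4 s. Initial iodide influx rate fitted by non-linear regression. Screen at 10 µM; IC50 from concentration-inhibition data.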

Assay [3] has as its target T1, human TMEM16A. The following applies: read-out: IC50, short-circuit current assay of TMEM16A function; as reported previously; cited from earlier work.

Usually IC50 stands for the concentration needed to halve the response being measured. Turning to `CCc1c(C)nc(SCC(=O)Nc2nc(-c3cccs3)cs2)nc1O` [Compound 9bo, 2-(5-Ethyl-4-hydroxy-6-methyl-pyrimidin-2-ylsulfanyl)-N-(4-thiophen-2-yl-thiazol-2-yl)-acetamide], in assay [1], the IC50 was approximately 1 µM. For the same molecule, in assay [2], the IC50 is 3.5 µM and the “TMEM16A inhibition activity on initial testing” value (from here on “TMEM16A inhibition activity”) was “measurable activity”.

As for `CCc1c(C)nc(SCC(=O)Nc2nc(-c3ccc(OC)cc3)cs2)[nH]c1=O` [Compound T16Ainh-A01], in assay [3], the IC50 is approximately 1 µM.

Turning to `Cc1c(O)nc(SCC(=O)Nc2nc(-c3ccccc3)cs2)nc1C(F)(F)F` [Compound 9ao, 2-(4-Hydroxy-5-methyl-6-trifluoromethyl-pyrimidin-2-ylsulfanyl)-N-(4-phenyl-thiazol-2-yl)-acetamide], in assay [2], inhibition was half-maximal at 6.2 µM (IC50) and the “TMEM16A inhibition activity” value is listed as “measurable activity”.

`Cc1nc(SCC(=O)Nc2nc(-c3cccs3)cs2)nc(O)c1C` [Compound 9bs, 2-(4-Hydroxy-5,6-dimethyl-pyrimidin-2-ylsulfanyl)-N-(4-thiophen-2-yl-thiazol-2-yl)-acetamide]: the IC50 in assay [1] was approximately 3 µM; in assay [2], 2.9 µM. For the same molecule, the “TMEM16A inhibition activity” value in assay [2] is recorded as “measurable activity”.
